# APJ ag = agonists of human apelin receptor APJ, primary screen, CHO-K1 cells, PathHunter beta-arrestin, luminescence; 0% DMSO wells, 100% apelin; hit rate 0.11% among 330,000; AID 2520, 2010; activation, % at 20 µM;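 active means activation more than six SD over the plate average, tested at 20 µM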;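 further: 0% = DMSO alone and 100% = apelin-13 at 10 nM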
#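 Test system: CHO-K1 APJ beta-arrestin complementation cell line. Amount: cell density 1000 per well. Controls: DMSO negative, 10 nM Apelin-13 positive. Signal: luminescent beta-gal fragment complementation, chemiluminescent substrate. Read-out basis: agonist-driven arrestin binding to APJ. Timing: compound stimulation 90 min at 25 °C, detection 60 min.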
# APJ antag = antagonists of human apelin receptor APJ, primary screen, CHO-K1 cells, beta-arrestin complementation, luminescence. inhibition, % at 20 µM. hit rate 0.32% among 330,000;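 active means inhibition above about 40% at 20 µM, limit read from the data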;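 further: cells challenged with 10 nM apelin-13 agonist together with compound; plate controls were apelin-13 plus DMSO wells for no effect and DMSO wells lacking apelin-13 for full effect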
# CCR6 antag = CCR6 receptor antagonists, primary screen, cell-based, CHO-K1, luminescence, beta-arrestin, uHTS | inhibition, % at 20 µM | hit rate 0.49% among 340,000 | AID 493098, 2011 | CHO-K1 CCR6 PathHunter beta-arrestin, CCL20-stimulated | C-C chemokine receptor type 6 (Homo sapiens), P51684;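 active means compounds whose inhibition of the agonist-driven luminescence signal at 20 µM reaches about 50%, limit read from the data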;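 further: cells stimulated with CCL20 at 14 nM final; plate controls were DMSO with CCL20 for no effect and DMSO without agonist for full effect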
# EBI2 block = EBI2 receptor antagonists, beta-arrestin recruitment, primary screen, cell-based, luminescence, 7a,25-OHC stimulation, uHTS; inhibition, % at 5 µM; AID 651636, 2012; hit rate 0.81% among 360,000; 7a,25-OHC stimulated; G-protein coupled receptor 183 (Homo sapiens), P32249; in the data active means inhibition above about 38%;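 further: enzyme fragment complementation signal reports receptor beta-arrestin coupling in cells; 0% = agonist plus DMSO wells and 100% = wells without agonist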
# Target sequence (P32249 whole entry, looked up, the tested form may be a part): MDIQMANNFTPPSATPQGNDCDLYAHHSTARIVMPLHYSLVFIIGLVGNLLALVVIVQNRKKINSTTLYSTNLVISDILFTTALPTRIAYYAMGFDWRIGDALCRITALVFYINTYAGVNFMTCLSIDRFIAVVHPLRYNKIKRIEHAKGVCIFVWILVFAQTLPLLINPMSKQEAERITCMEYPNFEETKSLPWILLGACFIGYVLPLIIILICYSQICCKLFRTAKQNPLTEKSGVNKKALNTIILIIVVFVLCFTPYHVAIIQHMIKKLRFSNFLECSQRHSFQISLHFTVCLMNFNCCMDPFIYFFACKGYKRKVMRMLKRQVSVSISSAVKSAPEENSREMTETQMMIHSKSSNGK
# CXCR6 block = CXCR6 receptor inhibitors, primary screen, cell-based, beta-arrestin, luminescence, CHO-K1 PathHunter, 1536-well; C-X-C chemokine receptor type 6 (Homo sapiens), O00574; AID 602244, 2012; hit rate 0.36% among 360,000; inhibition, % at 20 µM; in the data active means inhibition above about 34%, passing the limit was not always enough;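 further: antagonist mode with CXCL16 agonist at 10 nM final; 0% = 10 nM CXCL16 with DMSO and 100% = unstimulated wells without agonist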
# APJ ag conf = agonists of human apelin receptor APJ, confirmation, cell-based, single concentration, CHO-K1, beta-arrestin, luminescence; shares compounds with APJ ag; CHO-K1 APJ PathHunter beta-arrestin; activation, % at 20 µM; hit rate 10% among 310;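 active means activation above 40%, taking the highest of four retests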;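 further: plate controls were DMSO wells for no effect and apelin-13 at 10 nM for full effect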
# * hit, by the source's call; nt = no result shown. In the library only some 1.5% were active in any assay of this set; here they are far more common.
SMILES,APJ ag,APJ antag,CCR6 antag,EBI2 block,CXCR6 block,APJ ag conf
COc1ccc(C(=O)c2cn(-c3cccc(Br)c3)nc2C(C)=O)cc1,-3,20,-4,-2,3,nt
CCCC(=O)N1CCC(Cc2ccccc2)CC1,2,4,1,4,9,nt
CC(C)Nc1ccc(Nc2ccnc3cc4ccccc4cc23)cc1,24*,10,23,24,12,34
CC(=O)Nc1ccc(S(=O)(=O)N2CCN(C(=O)c3ncoc3-c3ccccc3C)CC2)cc1,-2,0,6,10,-6,nt
COc1cccc(N2CCN(c3ncnc4c3cnn4-c3ccc(C)cc3C)CC2)c1,16*,-58,-7,-74,-4,34
COc1cc(C(=O)c2nccc3cc(OC)c(OC)cc23)c([N+](=O)[O-])cc1OC,14*,-11,-4,-23,-2,4
O=C(NCCCc1ccccc1)C1CCC(=O)N(Cc2ccc(Cl)cc2)C1 (stereo unspecified),0,3,5,35,-2,nt
Clc1cccc(Cl)c1CSc1nnc(-c2ccncc2)s1,70*,-18,-17,-53,-8,27
CCCCC1=CC2=CC(=O)C(C)(OC(=O)CC)C(=O)C2=CN1C1CCCCC1 (stereo unspecified),125*,-25,2,2,-6,54*
O=C(N/N=C/c1ccccc1O)NC12CC3CC(CC(C3)C1)C2,2,-32,18,42,27,nt
O=C(COc1ccccc1[N+](=O)[O-])Nc1ccc(N2CCN(C(=O)c3cccs3)CC2)cc1,16*,-19,-17,-26,3,24
COc1cccc(/C=N/n2c(N)c(S(=O)(=O)c3cccs3)c3nc4ccccc4nc32)c1,-4,-6,7,5,1,nt
Cn1c(=O)c2[nH]c(C3CC3)nc2n(C)c1=O,nt,nt,-1,6,-3,nt
NC(N)=N/N=C/c1ccccc1,-4,-1,-3,-3,2,nt
Cc1cc(C)nc(/N=C(\N)Nc2ccc(OCCC(C)C)cc2)n1,16*,-3,-1,-19,-3,7
Cc1ccc(S(=O)(=O)N2CCN(C(=O)Cc3ccccc3)CC2)cc1C,-3,-2,11,21,-4,nt
Cc1cccc(C2=NNC(=O)C(c3ccc(Cl)cc3)C2)c1 (stereo unspecified),-3,16,-2,24,-2,nt
O=C(CC1CCCC1)N1CCN(S(=O)(=O)c2cccc(Br)c2)CC1,nt,nt,nt,-14,6,nt
COc1ccc(-c2noc(C3CCCN(C(=O)Nc4ccccc4)C3)n2)cc1 (stereo unspecified),-2,-16,4,-4,-9,nt
COC(=O)CCCC1=CC2=CC(=O)C(C)(OC(=O)c3cccs3)C(=O)C2=CN1C1CCCCC1 (stereo unspecified),92*,-47,-5,-8,-21,21
Brc1ccc(Nc2nc(-c3cccnc3)cs2)cc1,-3,2,1,28,5,nt
COc1ccc(NC(=S)N2CCC(C(O)(c3ccccc3)c3ccccc3)CC2)cc1,-1,20,18,21,4,nt
COC(=O)[C@]1(Cc2ccccc2)N[C@H](CN(C)C(=O)Nc2ccc(OC)cc2)[C@@H]2C(=O)N(Cc3ccccc3)C(=O)[C@@H]21,12*,-7,1,1,3,-3
CC(C)[C@H](NC(=O)N1CCn2c1nc1ccccc12)C(=O)NCC1CCCO1 (stereo partly specified),4,-6,1,4,0,nt
Cc1cc(C)n2nc3nc(N4CCCCC4)nc(-c4ccco4)c3c2n1,73*,26,17,-5,3,41*
SMILES,APJ ag,APJ antag,CCR6 antag,EBI2 block,CXCR6 block,APJ ag conf
O=C(COc1ccccc1Br)NCCC1=CCCCC1,-4,5,16,16,4,nt
O=C(C1CCC(CNS(=O)(=O)c2cccs2)CC1)N1CCN(c2ccc(Cl)cc2)CC1 (stereo unspecified),26*,-40,-7,-32,-13,20
COc1ccc(/C=N/N(C(C)=O)c2nc(-c3ccc(C)cc3)cs2)cc1,50*,-35,9,-4,2,14
Cn1cc(CN2CCC(n3nccc3NC(=O)CCOc3ccccc3)CC2)cn1,-4,5,10,-2,6,nt
COc1ccc(NC(=O)CSc2n[nH]c(-c3ccccc3)n2)cc1S(N)(=O)=O,-1,-4,1,2,1,nt
COc1ccc(S(=O)(=O)N2CCN(C(=O)CCOc3ccccc3)CC2)cc1OC,-4,4,7,5,-4,nt
Cc1[nH]c2ccccc2c1C(=O)COC(=O)C1CC(O)CN1S(=O)(=O)c1ccc(Cl)cc1 (stereo unspecified),28*,-16,-14,-16,-6,4
Cc1ccc(S(=O)(=O)N2C(=O)CCC2C(=O)O/N=C(\N)c2ccc([N+](=O)[O-])cc2)cc1 (stereo unspecified),36*,-134,-26,-18,-17,20
N=c1c(C(=O)NC2CCCCC2)cc2c(=O)n3ccccc3nc2n1CCc1ccccc1,20*,-8,19,10,2,-2
O=[N+]([O-])c1ccc2nc(-c3ccc(Cl)cc3)[nH]c2c1,14*,-15,-24,11,-6,31
Cc1ccc(C(=O)N2CCN(c3ncnc4c3cnn4-c3ccccc3)CC2)cc1,32*,-20,nt,13,-9,-2
N#Cc1cc2cc3ccccc3nc2n2c(=O)c3ccccc3nc12,15*,-31,7,-15,-18,3
CN(CC1CCCN(CCc2ccc(Cl)cc2)C1)C(=O)c1ccco1 (stereo unspecified),2,-16,-17,1,6,nt
COc1ccc(N(C(=O)c2snc(C(N)=O)c2N)C(C(=O)NCc2ccc(F)cc2)c2ccc(O)cc2)cc1 (stereo unspecified),2,12,9,19,2,nt
COc1ccc(N2CCN(C(CNC(=O)C(=O)NC3CCCC3)c3ccco3)CC2)cc1 (stereo unspecified),2,5,17,-3,2,nt
Cc1ccc(S(=O)(=O)N2C(=O)CCC2C(=O)O/N=C(\N)c2cccc([N+](=O)[O-])c2)cc1 (stereo unspecified),37*,-132,-41,-9,-36,23
Cc1c(C(=O)NC2=NCCS2)cccc1[N+](=O)[O-],-1,1,8,-12,-1,nt
O=C(Nc1ccc(N2CCN(C(=O)c3cccs3)CC2)cc1)c1ccc([N+](=O)[O-])o1,29*,-94,nt,13,0,6
